pIC50: −log10 of the molar value. The source made the active and inactive calls. The calls are words filed in the database; no cut-off is given here.
Experiments:
Mus musculus [1] = experiment: Protective activity in Fmr1 FVB.129P2-Pde6b+ Tyr c-ch/AntJ wild type mouse assessed as change in apical dendritic spine density in cortical neuron at 20 mg/kg, sc and measured after 8 hrs by Golgi-Cox technique analysis; type: functional, organism-based; conditions: Cortical neurone
Mus musculus [2] = experiment: (§1) Anti-seizure activity against 124dB loud auditory stimulus induced Fmr1 knockout FVB.129P2-Fmr1tm1Cgr/J mouse model of audiogenic seizure assessed as decrease in sound-induced wild running at 10 mg/kg,sc for 8 hrs followed by audiogenic seizure induction by audiogenic seizure assay (Rvb=100%); type: functional; design: scale not given: the % may be the effect or the level left
How it was run: (§2)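 Adult male mice (10–17 wk). Single s.c. dose (0, 10, 20 or 30 mg/kg) in 20% (wt/vol) hydroxypropyl-β-cyclodextrin vehicle; AGS induced 8 h later. Mouse acclimated 2 min in a clear acrylic two-chamber box, then exposed to a 124 dB sound. Scored as percentage of animals showing each sequential phase (wild running, seizure, death by respiratory arrest); χ2 test against vehicle.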

Mus musculus [3] = experiment: Protective activity in FVB.129P2-Pde6b+ Tyr c-ch/AntJ wild type mouse assessed as balance on accelerating rotarod at 20 mg/kg, sc and measured for 4 to 5.25 hrs by rotarod test; type: functional, organism-based; conditions: time 4-5.25 hrs
How it was run: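 Adult male WT and Fmr1 KO mice tested 4–5.5 h after s.c. 20 mg/kg or vehicle. Latency to fall or jump off the rotating cylinder recorded (max 3 min). Three trials per mouse, 30–40 min apart; per-mouse average latency compared.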

Mus musculus [4] = experiment: Protective activity in Fmr1 knockout FVB.129P2-Fmr1tm1Cgr/J mouse model of Fragile X syndrome assessed as motor coordination at 20 mg/kg, sc and measured for 4 to 5.25 hrs by rotarod test; type: functional, organism-based; conditions: time 4-5.25 hrs
How it was run: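 Adult male Fmr1 KO mice (FVB background, 10–17 wk old) got FRAX486 s.c. at 20 mg/kg as a 2 mg/mL solution in 20% (wt/vol) hydroxypropyl-β-cyclodextrin; vehicle-only controls. Rotarod was run 4–5.5 h after dosing. Latency to fall or jump off the rotating cylinder was recorded, with a maximum of 3 min. Three trials 30–40 min apart were averaged per mouse.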

Mus musculus [5] = experiment: Protective activity in Fmr1 knockout FVB.129P2-Fmr1tm1Cgr/J mouse model of Fragile X syndrome assessed as increase in testicular weight at 20 mg/kg, sc for 21 days; type: functional, organism-based; conditions: time 21.0 day
[6] = Toxicity in Fmr1 knockout FVB.129P2-Fmr1tm1Cgr/J mouse assessed as body weight change at 20 mg/kg,sc for 21 days; type: organism-based; conditions: in vivo, 504 h, time 21 day
Mus musculus [7] = experiment: Protective activity in Fmr1 knockout FVB.129P2-Fmr1tm1Cgr/J mouse model of Fragile X syndrome assessed as decrease in counterclockwise revolutions at 20 mg/kg, sc for 5 days by open field assay; type: functional, organism-based; conditions: time 5.0 day
How it was run: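 Adult male WT and Fmr1 KO mice dosed s.c. at 20 mg/kg or vehicle for 5 d; tested 4–5.5 h after dosing. Single mouse in a novel open field for 30 min, tracked by infrared sensors in 1-min bins; bar-graph values averaged over minutes 18–30. Mice beyond 2 SD in total distance, or immobile for 5 consecutive minutes, were excluded.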

Mus musculus [8] = experiment: Anti-seizure activity against 124dB loud auditory stimulus induced Fmr1 FVB.129P2-Pde6b+ Tyr c-ch/AntJ wild type mouse model of audiogenic seizure assessed as decrease in sound-induced death due to respiratory arrest at 20 mg/kg,sc for 8 hrs followed by audiogenic seizure induction by audiogenic seizure assay; type: functional, organism-based; how it was run: as §2
Mus musculus [9] = experiment: Anti-seizure activity against 124dB loud auditory stimulus induced Fmr1 knockout FVB.129P2-Fmr1tm1Cgr/J mouse model of audiogenic seizure assessed as decrease in sound-induced seizure at 30 mg/kg,sc for 8 hrs followed by audiogenic seizure induction by audiogenic seizure assay (Rvb=100%); type: functional; design: scale not given: the % may be the effect or the level left; how it was run: as §2
Mus musculus [10] = experiment: as §1, with “at 20” for “at 10”, “for 5 days” for “for 8 hrs”, “induction after 8 hrs post-treatment” for “induction”; type: functional; design: scale not given: the % may be the effect or the level left; conditions: time 5 day
How it was run: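 Adult male Fmr1 KO mice given 10 or 20 mg/kg s.c. daily for 5 d in 20% hydroxypropyl-β-cyclodextrin vehicle. AGS assay run 8 h after the final injection: 2 min acclimation in an acrylic chamber, then a 124 dB auditory stimulus. Incidence of wild running and seizure recorded; χ2 comparison with vehicle.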

[11] = target: Serine/threonine-protein kinase PAK 3 (Homo sapiens, UniProt O75914); experiment: Inhibition of PAK3 (unknown origin) by Z'-LYTE functional assay
How it was run: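 Full-length PAK isoforms phosphorylating an optimized peptide substrate in a Z-LYTE biochemical kinase assay, 10-point inhibitor titration. Duplicates (n = 2, mean ± SEM) plotted semilog; IC50 from a variable-slope sigmoidal dose–response fit.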

Mus musculus [12] = experiment: Protective activity in Fmr1 knockout FVB.129P2-Fmr1tm1Cgr/J mouse assessed as decrease in apical dendritic spine density in layer II/III pyramidal neurons segment 7 at 20 mg/kg, sc and measured after 8 hrs by Golgi-Cox technique analysis; type: functional, organism-based
How it was run: (§3)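 Adult male WT and Fmr1 KO FVB mice given 20 mg/kg s.c. or vehicle; brains collected 8 h later and Golgi stained. Apical dendrites of layer II/III pyramidal neurons in temporal cortex, originating 50–100 µm from the soma, were divided into ten 10-µm segments and spines counted. 40–60 neurons from 4–6 mice per group; one-way ANOVA.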

Mus musculus [13] = experiment: Protective activity in Fmr1 knockout FVB.129P2-Fmr1tm1Cgr/J mouse assessed as decrease in apical dendritic spine density in layer II/III pyramidal neurons segment 1 at 20 mg/kg, sc and measured after 8 hrs by Golgi-Cox technique analysis; type: functional, organism-based; how it was run: as §3
Mus musculus [14] = experiment: Protective activity in Fmr1 knockout FVB.129P2-Fmr1tm1Cgr/J mouse assessed as decrease in apical dendritic spine density in layer II/III pyramidal neurons segment 10 at 20 mg/kg, sc and measured after 8 hrs by Golgi-Cox technique analysis; type: functional, organism-based; how it was run: as §3

Chain of Serine/threonine-protein kinase PAK 3 (O75914 whole entry, canonical isoform): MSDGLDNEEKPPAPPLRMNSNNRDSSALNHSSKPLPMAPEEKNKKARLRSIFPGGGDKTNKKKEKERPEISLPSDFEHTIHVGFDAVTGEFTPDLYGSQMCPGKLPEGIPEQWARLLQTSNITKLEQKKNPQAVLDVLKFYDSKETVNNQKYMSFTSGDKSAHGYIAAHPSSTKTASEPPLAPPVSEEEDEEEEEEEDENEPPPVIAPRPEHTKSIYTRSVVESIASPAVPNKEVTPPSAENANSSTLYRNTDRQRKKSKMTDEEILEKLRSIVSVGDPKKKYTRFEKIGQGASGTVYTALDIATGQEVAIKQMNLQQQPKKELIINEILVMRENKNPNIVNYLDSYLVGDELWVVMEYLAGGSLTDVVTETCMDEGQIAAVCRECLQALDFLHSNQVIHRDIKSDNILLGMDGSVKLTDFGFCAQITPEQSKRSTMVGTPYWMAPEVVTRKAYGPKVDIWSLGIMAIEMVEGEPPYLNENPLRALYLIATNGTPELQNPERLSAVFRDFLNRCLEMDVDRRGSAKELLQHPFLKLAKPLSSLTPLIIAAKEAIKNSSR

CCn1c(=O)c(-c2ccc(Cl)cc2Cl)cc2cnc(Nc3ccc(N4CCNCC4)c(F)c3)nc21
Activity (Mus musculus [1]): inactive | Activity (Mus musculus [2]): 80% | Activity (Mus musculus [3]): inactive | Activity (Mus musculus [4]): inactive | Activity (Mus musculus [5]): inactive | Activity [6]: Non-Toxic | Activity (Mus musculus [7]): Active | Activity (Mus musculus [8]): inactive | Activity (Mus musculus [9]): 0% | Activity (Mus musculus [10]): 54% | pIC50 [11]: 7.26 | Activity (Mus musculus [12]): inactive | Activity (Mus musculus [13]): inactive | Activity (Mus musculus [14]): inactive

From ChEMBL document CHEMBL5653614, “Rescue of fragile X syndrome phenotypes in Fmr1 KO mice by the small-molecule PAK inhibitor FRAX486” (Proc Natl Acad Sci U S A, 2013)
